From ChEMBL document CHEMBL4706499, “PTG-0861: A novel HDAC6-selective inhibitor as a therapeutic strategy in acute myeloid leukaemia” (Eur J Med Chem, 2020) come the findings set out here.

The test system of data set [1] is RPMI-8226. Briefly: Cytotoxicity against human RPMI-8226 cells measured after 72 hrs by spectrophotometer method. In kind it is functional, cell-based. The note with it: RPMI-8226, 72 h.
Data set [2] deals with MV4-11. Briefly: Induction of apoptosis in human MV4-11 cells assessed as early apoptotic cells at 1 microM measured after 18 hrs by Annexin V/Propidium iodide stain based Flow cytometry assay (reference value: 1.7%). In kind it is functional. In general terms: A flow cytometer gives signals particle by particle.
The subject of data set [3] is HUVEC. The data set can be described thus: Cytotoxicity against human HUVEC cells measured after 72 hrs by spectrophotometer method. Format: cell-based.
Data set [4] in a line: Cytotoxicity against human MRC9 cells measured after 72 hrs by spectrophotometer method. Format: cell-based. The note with it: MRC9, 72 h.
The subject of data set [5] is MV4-11. The data set can be described thus: Cytotoxicity against human MV4-11 cells measured after 72 hrs by spectrophotometer method. In kind it is functional, cell-based. The note with it: MV4-11, 72 h.
Data set [6] concerns MV4-11. Briefly: Induction of apoptosis in human MV4-11 cells assessed as late apoptotic cells at 4 microM measured after 18 hrs by Annexin V/Propidium iodide stain based Flow cytometry assay (reference value: 4.91%). Format: functional.
Data set [7] concerns MV4-11. The data set can be described thus: Induction of apoptosis in human MV4-11 cells assessed as viable cells at 0.5 microM measured after 18 hrs by Annexin V/Propidium iodide stain based Flow cytometry assay (reference value: 53.27%). In kind it is functional. Particulars: read-out: Activity.
The target in data set [8] is Histone deacetylase 3 (Homo sapiens, UniProt O15379). The data set can be described thus: Inhibition of recombinant full length human HDAC3 expressed in SF9 baculovirus using FAM- labelled acetylated peptide as substrate measured by Electrophoretic mobility shift assay.
Data set [9] addresses T1, Protein deacetylase HDAC6 (Homo sapiens) (UniProt Q9UBN7).
T1 sequence (whole entry): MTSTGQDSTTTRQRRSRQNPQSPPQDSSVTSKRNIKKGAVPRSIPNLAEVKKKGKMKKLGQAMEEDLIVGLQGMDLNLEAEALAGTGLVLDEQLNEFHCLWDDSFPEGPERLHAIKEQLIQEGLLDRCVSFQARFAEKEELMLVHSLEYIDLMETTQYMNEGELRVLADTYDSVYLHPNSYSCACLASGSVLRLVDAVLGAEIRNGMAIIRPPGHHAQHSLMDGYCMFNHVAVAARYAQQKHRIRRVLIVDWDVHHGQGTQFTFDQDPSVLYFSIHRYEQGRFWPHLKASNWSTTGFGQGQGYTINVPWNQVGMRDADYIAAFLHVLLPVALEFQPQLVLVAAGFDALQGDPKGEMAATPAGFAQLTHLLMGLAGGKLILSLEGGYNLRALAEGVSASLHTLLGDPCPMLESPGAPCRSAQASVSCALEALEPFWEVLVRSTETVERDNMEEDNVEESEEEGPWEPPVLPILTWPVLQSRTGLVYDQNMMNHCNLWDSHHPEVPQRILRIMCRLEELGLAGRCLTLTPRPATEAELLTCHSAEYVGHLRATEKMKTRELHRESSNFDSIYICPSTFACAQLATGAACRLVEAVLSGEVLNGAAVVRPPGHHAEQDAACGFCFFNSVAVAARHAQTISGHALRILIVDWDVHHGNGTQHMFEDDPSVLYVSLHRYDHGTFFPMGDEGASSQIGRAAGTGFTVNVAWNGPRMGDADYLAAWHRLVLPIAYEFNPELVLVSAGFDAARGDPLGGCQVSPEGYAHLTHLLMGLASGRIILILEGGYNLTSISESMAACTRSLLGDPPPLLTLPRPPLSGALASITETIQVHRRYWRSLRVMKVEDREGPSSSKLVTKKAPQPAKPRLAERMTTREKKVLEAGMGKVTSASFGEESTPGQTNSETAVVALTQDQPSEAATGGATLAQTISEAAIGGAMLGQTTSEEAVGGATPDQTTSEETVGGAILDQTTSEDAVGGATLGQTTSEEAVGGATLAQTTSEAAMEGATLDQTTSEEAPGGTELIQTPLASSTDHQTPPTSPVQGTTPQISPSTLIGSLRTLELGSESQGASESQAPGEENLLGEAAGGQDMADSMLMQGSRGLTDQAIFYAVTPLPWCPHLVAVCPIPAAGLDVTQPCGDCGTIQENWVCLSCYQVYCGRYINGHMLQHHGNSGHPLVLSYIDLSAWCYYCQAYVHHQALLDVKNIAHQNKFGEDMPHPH
Briefly: Inhibition of HDAC6 in human HeLa cells assessed as increase in acetylated alpha tubulin at 0.1 uM measured after 6 hrs by Immunofluorescent assay.

Data set [10] in a line: Half life in CD1 mouse at 20 mg/kg, ip measured after 24 hrs by LC/MS/MS method. The note with it: in vivo. Format: ADME, organism-based.
The nature of data set [11]: Toxicity in CD-1 mouse assessed as changes in body weight at 20 mg/kg, po measured after 5 days. Format: organism-based. The note with it: in vivo, 120 h, time 5 day.
A short description of data set [12]: AUC (infinity) in CD1 mouse at 20 mg/kg, ip measured after 24 hrs by LC/MS/MS method. Format: ADME, organism-based. More on the design: route intraperitoneal, dose 20 mg/kg, time 24 hrs. The note with it: in vivo.
The target in data set [13] is T2, Protein deacetylase HDAC6 (Homo sapiens, UniProt Q9UBN7).
T2 sequence (Q9UBN7 whole entry): T1 sequence (whole entry)
Briefly: Inhibition of HDAC6 in human HeLa cells assessed by deacetylation measured after 15 mins by ELISA. In kind it is cell-based. An outline of the steps: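 ELISA activity assay using HeLa-derived active HDAC6 coated on plates. A range of inhibitor concentrations was incubated with the enzyme, and deacetylation activity was monitored over time, with a 0.25 h read. The IC50 was taken from the inhibition profile.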
In general terms: In an ELISA, binding on a coated surface is turned into a signal by an enzyme label.

Data set [14] deals with T3, Histone deacetylase 11 (Homo sapiens, UniProt Q96DB2).
T3 sequence (Q96DB2 whole entry): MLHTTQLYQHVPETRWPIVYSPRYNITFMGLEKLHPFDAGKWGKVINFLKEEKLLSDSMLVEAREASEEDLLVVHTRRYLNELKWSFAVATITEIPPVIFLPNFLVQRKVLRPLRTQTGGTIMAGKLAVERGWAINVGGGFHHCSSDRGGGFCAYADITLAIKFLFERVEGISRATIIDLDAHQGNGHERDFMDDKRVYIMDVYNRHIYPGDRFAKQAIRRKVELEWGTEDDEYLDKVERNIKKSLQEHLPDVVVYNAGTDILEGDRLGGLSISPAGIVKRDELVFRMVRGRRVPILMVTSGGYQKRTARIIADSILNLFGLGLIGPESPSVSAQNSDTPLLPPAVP
Briefly: Inhibition of recombinant full length human HDAC11 expressed in SF9 baculovirus using FAM- labelled acetylated peptide as substrate measured by Electrophoretic mobility shift assay.

The target in data set [15] is Histone deacetylase 2 (Homo sapiens, UniProt Q92769). Briefly: Inhibition of recombinant full length human HDAC2 expressed in SF9 baculovirus using FAM- labelled acetylated peptide as substrate measured by Electrophoretic mobility shift assay.
For data set [16], the system named is MV4-11. Briefly: Induction of apoptosis in human MV4-11 cells assessed as late apoptotic cells at 1 microM measured after 18 hrs by Annexin V/Propidium iodide stain based Flow cytometry assay (reference value: 4.91%). Format: functional.
Data set [17] can be described thus: Selectivity ratio of IC50 for full length recombinant human HDAC3 to IC50 for full length recombinant human HDAC6.
Data set [18] has as its system Fibroblast. The data set can be described thus: Cytotoxicity against pooled human fibroblasts measured after 72 hrs by spectrophotometer method. In kind it is cell-based.
The target in data set [19] is Histone deacetylase 1 (Homo sapiens, UniProt Q13547). The data set can be described thus: Inhibition of recombinant full length human HDAC1 expressed in SF9 baculovirus using FAM- labelled acetylated peptide as substrate measured by Electrophoretic mobility shift assay. (In general: In EMSA bound probe runs differently from free probe, usually more slowly.)

Active and inactive are the calls of the source. The rule behind the calls is not given here.

Histone deacetylase 1, sequence (Q13547 whole entry): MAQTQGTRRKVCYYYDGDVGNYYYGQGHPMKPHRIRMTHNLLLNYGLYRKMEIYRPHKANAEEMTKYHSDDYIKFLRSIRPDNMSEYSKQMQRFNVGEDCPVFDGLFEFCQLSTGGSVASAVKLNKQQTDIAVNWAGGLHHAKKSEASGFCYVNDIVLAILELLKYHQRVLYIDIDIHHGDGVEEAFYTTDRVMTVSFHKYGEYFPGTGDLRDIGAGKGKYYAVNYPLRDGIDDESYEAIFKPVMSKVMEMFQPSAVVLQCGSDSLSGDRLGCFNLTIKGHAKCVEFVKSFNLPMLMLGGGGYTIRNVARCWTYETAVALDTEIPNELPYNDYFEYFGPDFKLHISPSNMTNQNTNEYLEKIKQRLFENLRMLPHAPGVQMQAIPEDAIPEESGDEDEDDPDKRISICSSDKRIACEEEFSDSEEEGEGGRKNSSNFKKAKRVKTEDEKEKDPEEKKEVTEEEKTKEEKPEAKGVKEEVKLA
Histone deacetylase 3, sequence (O15379 whole entry): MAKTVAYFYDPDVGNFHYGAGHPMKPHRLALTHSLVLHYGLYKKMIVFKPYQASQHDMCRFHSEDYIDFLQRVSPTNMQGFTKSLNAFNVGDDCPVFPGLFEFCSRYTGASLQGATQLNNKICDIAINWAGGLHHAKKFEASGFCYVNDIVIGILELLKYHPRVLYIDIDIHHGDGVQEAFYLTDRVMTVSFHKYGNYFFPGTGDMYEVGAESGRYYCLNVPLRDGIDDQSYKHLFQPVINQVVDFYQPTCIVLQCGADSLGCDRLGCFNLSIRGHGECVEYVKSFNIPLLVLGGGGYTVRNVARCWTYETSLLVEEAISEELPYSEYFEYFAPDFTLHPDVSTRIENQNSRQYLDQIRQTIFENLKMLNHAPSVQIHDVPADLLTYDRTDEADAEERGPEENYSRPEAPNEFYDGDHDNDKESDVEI
Histone deacetylase 2, sequence (Q92769 whole entry): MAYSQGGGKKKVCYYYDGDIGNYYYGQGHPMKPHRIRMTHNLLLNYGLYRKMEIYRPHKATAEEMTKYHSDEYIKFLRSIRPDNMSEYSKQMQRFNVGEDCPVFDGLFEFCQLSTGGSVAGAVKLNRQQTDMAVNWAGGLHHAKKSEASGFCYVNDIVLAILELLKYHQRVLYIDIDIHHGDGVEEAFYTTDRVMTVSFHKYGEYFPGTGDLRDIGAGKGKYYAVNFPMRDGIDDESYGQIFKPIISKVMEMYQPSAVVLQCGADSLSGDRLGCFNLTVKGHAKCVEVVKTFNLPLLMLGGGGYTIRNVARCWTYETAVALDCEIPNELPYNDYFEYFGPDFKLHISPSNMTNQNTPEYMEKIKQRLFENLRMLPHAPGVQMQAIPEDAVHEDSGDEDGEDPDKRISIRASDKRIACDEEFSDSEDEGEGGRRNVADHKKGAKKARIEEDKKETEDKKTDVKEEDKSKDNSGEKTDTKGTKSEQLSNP

For the molecule `O=C(NO)c1ccc(CNC(=O)c2c(F)c(F)c(F)c(F)c2F)cc1`, the IC50 was 4940 nM in [1]; 10300 nM in data set [3]; more than 50000 nM in data set [4]; 1850 nM in data set [5]; 215 nM in data set [8]; 590 nM in [13]. Further, the IC50 was more than 1000 nM in data set [14], more than 1000 nM in [15], 14600 nM in data set [18] and more than 1000 nM in data set [19]. The Activity was 4.27% in data set [2], 41% in data set [6], “Non-Toxic” in data set [11] and 11.15% in data set [16]. For the same molecule, the viability at 0.5 µM in data set [7] stood at 47.3%. Further, in [9], the inhibition entry is “Active”. Further, the half-life in data set [10] is 15 min. In addition, in [12], the AUC(0-inf) worked out at 219 ng·h/mL. For the same molecule, the Ratio IC50 in data set [17] turned out to be 36.3.

In general, IC50 refers to the midpoint of a concentration-inhibition curve. One may read the half-life as the time in which the quantity being followed falls by half. High values mean slow decline, low ones rapid decline. A word on the AUC(0-inf): it is total exposure, with the tail of the curve extrapolated. Low values mean less exposure, high ones more exposure.
